Laboratory results from ChEMBL document CHEMBL4689842, “EUbOPEN Chemogenomics Library wave 1” (2021).

Tested on: U2OS
Experiment: Multiplex assay against U2OS
Type: toxicity, cell-based
Conditions: human
Method in brief: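 At seeding, live cells were stained with Hoechst33342, BioTracker Green Microtubule Cytoskeleton Dye, MitoTracker Red and Annexin V Alexa Fluor 680. After compound addition they were imaged on a CQ1 microscope at 37°C and 5% CO2, and CellPathfinder machine-learning gating sorted them into Hoechst high-intensity objects or normal cells, with normal cells further split into healthy, pyknosed or fragmented nuclei and pyknosed cells into mitotic or apoptotic. Tubulin, mitochondrial-mass and membrane-permeability phenotypes are given as per cents of cells with healthy nuclei.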

[1] = 12 h, 1 µM, compound concentration 1 uM, replicate 1
[2] = 12 h, 1 µM, compound concentration 1 uM, replicate 2
[3] = 12 h, 10 µM, compound concentration 10 uM, replicate 1
[4] = 12 h, 10 µM, compound concentration 10 uM, replicate 2
[5] = 24 h, 1 µM, compound concentration 1 uM, replicate 1
[6] = 24 h, 1 µM, compound concentration 1 uM, replicate 2
[7] = 24 h, 10 µM, compound concentration 10 uM, replicate 1
[8] = 24 h, 10 µM, compound concentration 10 uM, replicate 2

COc1ccc(S(=O)(=O)N(CCO)c2ccccc2CN(C)C/C=C/c2ccc(Cl)cc2)cc1.O=P(O)(O)O
Population Apoptotic (%) [1]: 57%
Population Healthy Nuclei (%) [1]: 77%
Population Hoechst High Intensity Objects (%) [1]: 2%
Population Membrane Permeable-Phenotype (%) [1]: 62%
Population Mitochondria Different-Phenotype (%) [1]: 91%
Population Mitotic Cells (%) [1]: 42%
Population Normal (%) [1]: 97%
Population Pyknosed Nuclei (%) [1]: 13%
Total Cell Count [1]: 95
Population Apoptotic (%) [2]: 84%
Population Fragmented Nuclei (%) [2]: 9%
Population Healthy Nuclei (%) [2]: 74%
Population Hoechst High Intensity Objects (%) [2]: 8%
Population Membrane Permeable-Phenotype (%) [2]: 85%
Population Mitochondria Different-Phenotype (%) [2]: 100%
Population Mitotic Cells (%) [2]: 15%
Population Normal (%) [2]: 91%
Population Pyknosed Nuclei (%) [2]: 15%
Population Tubulin-Different-Phenotype (%) [2]: 100%
Total Cell Count [2]: 118
Population Apoptotic (%) [3]: 57%
Population Fragmented Nuclei (%) [3]: 11%
Population Healthy Nuclei (%) [3]: 81%
Population Hoechst High Intensity Objects (%) [3]: 5%
Population Membrane Permeable-Phenotype (%) [3]: 47%
Population Mitochondria Different-Phenotype (%) [3]: 20%
Population Mitotic Cells (%) [3]: 42%
Population Normal (%) [3]: 94%
Population Pyknosed Nuclei (%) [3]: 7%
Population Tubulin-Different-Phenotype (%) [3]: 28%
Total Cell Count [3]: 170
Population Apoptotic (%) [4]: 0%
Population Fragmented Nuclei (%) [4]: 10%
Population Healthy Nuclei (%) [4]: 89%
Population Hoechst High Intensity Objects (%) [4]: 16%
Population Membrane Permeable-Phenotype (%) [4]: 33%
Population Mitochondria Different-Phenotype (%) [4]: 16%
Population Mitotic Cells (%) [4]: 0%
Population Normal (%) [4]: 83%
Population Pyknosed Nuclei (%) [4]: 0%
Population Tubulin-Different-Phenotype (%) [4]: 12%
Total Cell Count [4]: 88
Population Apoptotic (%) [5]: 69%
Population Fragmented Nuclei (%) [5]: 14%
Population Healthy Nuclei (%) [5]: 63%
Population Hoechst High Intensity Objects (%) [5]: 3%
Population Membrane Permeable-Phenotype (%) [5]: 84%
Population Mitochondria Different-Phenotype (%) [5]: 100%
Population Mitotic Cells (%) [5]: 30%
Population Normal (%) [5]: 96%
Population Pyknosed Nuclei (%) [5]: 21%
Population Tubulin-Different-Phenotype (%) [5]: 100%
Total Cell Count [5]: 125
Population Apoptotic (%) [6]: 95%
Population Fragmented Nuclei (%) [6]: 16%
Population Healthy Nuclei (%) [6]: 58%
Population Hoechst High Intensity Objects (%) [6]: 8%
Population Membrane Permeable-Phenotype (%) [6]: 94%
Population Mitochondria Different-Phenotype (%) [6]: 98%
Population Mitotic Cells (%) [6]: 4%
Population Normal (%) [6]: 91%
Population Pyknosed Nuclei (%) [6]: 24%
Population Tubulin-Different-Phenotype (%) [6]: 98%
Total Cell Count [6]: 137
Population Apoptotic (%) [7]: 62%
Population Fragmented Nuclei (%) [7]: 5%
Population Healthy Nuclei (%) [7]: 87%
Population Hoechst High Intensity Objects (%) [7]: 2%
Population Membrane Permeable-Phenotype (%) [7]: 26%
Population Mitochondria Different-Phenotype (%) [7]: 13%
Population Mitotic Cells (%) [7]: 37%
Population Normal (%) [7]: 97%
Population Pyknosed Nuclei (%) [7]: 6%
Population Tubulin-Different-Phenotype (%) [7]: 22%
Total Cell Count [7]: 173
Population Apoptotic (%) [8]: 16%
Population Fragmented Nuclei (%) [8]: 4%
Population Healthy Nuclei (%) [8]: 85%
Population Hoechst High Intensity Objects (%) [8]: 8%
Population Membrane Permeable-Phenotype (%) [8]: 17%
Population Mitochondria Different-Phenotype (%) [8]: 26%
Population Mitotic Cells (%) [8]: 83%
Population Normal (%) [8]: 91%
Population Pyknosed Nuclei (%) [8]: 9%
Population Tubulin-Different-Phenotype (%) [8]: 11%
Total Cell Count [8]: 83
